{"source": "ChEMBL document CHEMBL4024796", "about": "“Phenylthiomethyl Ketone-Based Fragments Show Selective and Irreversible Inhibition of Enteroviral 3C Proteases” (J Med Chem, 2018)", "key": {"[1]": {"target": "Genome polyprotein (Coxsackievirus B3 (strain Nancy)) (UniProt P03313)", "experiment": "Inhibition of Coxsackievirus B3 C-terminal His6-tagged protease 3C expressed in Escherichia coli BL21(DE3) using N-Dabcyl-KTLEALFQGPPVYE-(Edans)-NH2 as substrate preincubated up to 60 mins followed by substrate addition by fluorescence assay", "conditions": "TDE = time-dependent effect", "outline": "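Enzyme and inhibitor (or DMSO) preincubated in assay buffer (HEPES-NaOH pH 7.5, EDTA, Triton X) for 60, 40, 20 or 0 min under a lid. Reaction started by FRET substrate addition and followed 60 min by fluorescence (ex 355/em 538 nm). Triplicates per incubation time. Relative activity calculated for every 5-min step of the reaction.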"}, "[2]": {"experiment": "Reversible inhibition of Enetrovirus D68 C-terminal His6-tagged protease 3C expressed in Escherichia coli BL21(DE3) using N-Dabcyl-KTLEALFQGPPVYE-(Edans)-NH2 as substrate after 30 mins by fluorescence assay", "design": "species or system enterovirus D68", "outline": "(§1)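 Enzyme added from 40 μM and substrate from 20 μM working solutions, inhibitor in DMSO, DMSO alone as control. Fluorescence read at ex 355/em 538 nm over 30 min, triplicates. Apparent IC50 from a Hill-type fit of initial velocities; kobs for covalent reversible inhibition from progress-curve fits.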"}, "Genome polyprotein [3]": {"target": "T1, Genome polyprotein (Coxsackievirus B3 (strain Nancy), UniProt P03313)", "T1 sequence (P03313 1541-1723 limits assumed)": "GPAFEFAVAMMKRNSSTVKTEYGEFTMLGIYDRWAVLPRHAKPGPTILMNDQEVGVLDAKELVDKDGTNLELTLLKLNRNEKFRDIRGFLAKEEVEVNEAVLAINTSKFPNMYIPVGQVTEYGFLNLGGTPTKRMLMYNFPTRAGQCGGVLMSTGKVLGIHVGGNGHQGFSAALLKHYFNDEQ", "experiment": "Reversible inhibition of Coxsackievirus B3 C-terminal His6-tagged protease 3C expressed in Escherichia coli BL21(DE3) using N-Dabcyl-KTLEALFQGPPVYE-(Edans)-NH2 as substrate after 30 mins by fluorescence assay", "outline": "(§2)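 FRET cleavage assay in 100 mM HEPES-NaOH pH 7.5, 1 mM EDTA, 0.01% Triton X. Enzyme added from a 40 µM stock, substrate diluted to 20 µM before addition. Inhibitor in DMSO, DMSO alone as control. Fluorescence at 538 nm (ex 355 nm) over 30 min, triplicates. Apparent IC50 from nonlinear fit of vi/v0 = 1/(1+[I]/IC50)^h. Ki from koff/kon for covalent reversible binding.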"}, "[4]": {"target": "Genome polyprotein (Coxsackievirus B3 (strain Nancy)) (UniProt P03313)", "experiment": "Inhibition of Coxsackievirus B3 C-terminal His6-tagged protease 3C expressed in Escherichia coli BL21(DE3) at 650 uM using N-Dabcyl-KTLEALFQGPPVYE-(Edans)-NH2 as substrate after 30 mins by fluorescence assay relative to control", "outline": "as §1"}, "Genome polyprotein [5]": {"target": "T1, Genome polyprotein", "experiment": "(§3) Inhibition of Coxsackievirus B3 C-terminal His6-tagged protease 3C expressed in Escherichia coli BL21(DE3) using N-Dabcyl-KTLEALFQGPPVYE-(Edans)-NH2 as substrate after 30 mins by fluorescence assay", "outline": "as §2"}, "[6]": {"target": "Genome polyprotein (Coxsackievirus B3 (strain Nancy)) (UniProt P03313)", "experiment": "as §3", "outline": "as §2"}, "[7]": {"target": "Genome polyprotein (Coxsackievirus B3 (strain Nancy)) (UniProt P03313)", "experiment": "Inhibition of Coxsackievirus B3 C-terminal His6-tagged protease 3C expressed in Escherichia coli BL21(DE3) at 500 uM using N-Dabcyl-KTLEALFQGPPVYE-(Edans)-NH2 as substrate preincubated up to 60 mins followed by substrate addition by fluorescence assay", "conditions": "TDE = time-dependent effect", "outline": "(§4)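 CVB3 3Cpro preincubated with inhibitor (or DMSO control) in 100 mM HEPES-NaOH pH 7.5, 1 mM EDTA, 0.01% Triton X, lid-covered, for 60, 40, 20 or 0 min. Substrate then added and reaction followed 60 min (ex 355/em 538 nm). Relative activity calculated per 5-min step versus control. Triplicates per incubation time.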"}, "[8]": {"experiment": "Drug level in HEPES-NaOH buffer treated with 7,7-dimethyl-2,5-dioxo-5,6,7,8-tetrahydro-2H-chromene-3-carboxamide overnight by LC-MS analysis"}, "[9]": {"target": "Genome polyprotein (Coxsackievirus B3 (strain Nancy)) (UniProt P03313)", "experiment": "Inhibition of Coxsackievirus B3 C-terminal His6-tagged protease 3C expressed in Escherichia coli BL21(DE3) at 100 uM using N-Dabcyl-KTLEALFQGPPVYE-(Edans)-NH2 as substrate preincubated up to 60 mins followed by substrate addition by fluorescence assay", "conditions": "TDE = time-dependent effect", "outline": "as §4"}, "[10]": {"target": "Genome polyprotein (Coxsackievirus B3 (strain Nancy)) (UniProt P03313)", "experiment": "Irreversible inhibition of Coxsackievirus B3 C-terminal His6-tagged protease 3C expressed in Escherichia coli BL21(DE3) after 60 mins by LC-MS analysis"}, "[11]": {"target": "Genome polyprotein (Coxsackievirus B3 (strain Nancy)) (UniProt P03313)", "experiment": "Irreversible inhibition of Coxsackievirus B3 C-terminal His6-tagged protease 3C expressed in Escherichia coli BL21(DE3) assessed as ratio of Kinact to Ki using N-Dabcyl-KTLEALFQGPPVYE-(Edans)-NH2 as substrate after 30 mins by fluorescence assay", "outline": "(§5)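 Same FRET assay (HEPES-NaOH 100 mM, EDTA 1 mM, Triton X 0.01%, pH 7.5; ex 355/em 538 nm; triplicates). kobs for irreversible inhibition obtained by fitting progress curves to [P]=vi/kobs(1−e^(−kobs·t)). kinact/KI taken from the slope of the linear portion of kobs versus inhibitor concentration.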"}, "enterovirus D68 [12]": {"system": "enterovirus D68", "experiment": "Irreversible inhibition of Enetrovirus D68 C-terminal His6-tagged protease 3C expressed in Escherichia coli BL21(DE3) assessed as ratio of Kinact to Ki using N-Dabcyl-KTLEALFQGPPVYE-(Edans)-NH2 as substrate after 30 mins by fluorescence assay", "outline": "as §5"}, "[13]": {"target": "Genome polyprotein (Coxsackievirus B3 (strain Nancy)) (UniProt P03313)", "experiment": "Irreversible inhibition of Coxsackievirus B3 C-terminal His6-tagged protease 3C expressed in Escherichia coli BL21(DE3) assessed as protein-compound adduct formation after 60 mins by LC-MS analysis"}, "[14]": {"target": "Genome polyprotein (Coxsackievirus B3 (strain Nancy)) (UniProt P03313)", "experiment": "Irreversible inhibition of Coxsackievirus B3 C-terminal His6-tagged protease 3C expressed in Escherichia coli BL21(DE3) assessed as thioether adduct formation after 60 mins by MALDi-TOF spectral analysis"}, "enterovirus D68 [15]": {"system": "enterovirus D68", "experiment": "Binding affinity to Enetrovirus D68 C-terminal His6-tagged protease 3C at Cys147 residue expressed in Escherichia coli BL21(DE3) assessed as adduct formation after 30 mins by fluorescence assay"}, "enterovirus D68 [16]": {"system": "enterovirus D68", "experiment": "Binding affinity to Enetrovirus D68 C-terminal His6-tagged protease 3C at Cys60 residue expressed in Escherichia coli BL21(DE3) assessed as adduct formation after 30 mins by fluorescence assay"}, "[17]": {"experiment": "Glutathione reactivity assessed as GSH-adduct formation after 2 to 24 hrs by LC-MS/MS analysis", "outline": "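Inhibitor in DMSO at 2.5 mM, mixed with equimolar glutathione in assay buffer (100 mM HEPES-NaOH, 1 mM EDTA, 0.01% Triton X, pH 7.5). Held at room temperature for 2 h and 24 h, with an aliquot taken by LC/MS after each period. Controls for each inhibitor omitted glutathione.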"}, "[18]": {"experiment": "Solubility of the compound", "format": "physicochemical"}}, "note": "Active and inactive are the calls of the source. No cut-off for these calls is given here.", "data": [{"compound": "CC(=O)c1cc(C(N)=O)n(C/C=C/c2ccccc2)c1", "values": [{"measurement": "inhibition", "setting": "[1]", "result": "Tde"}, {"measurement": "Ki", "setting": "[2]", "result": 422, "unit": "µM"}, {"measurement": "Ki", "setting": "Genome polyprotein [3]", "result": 197, "unit": "µM"}]}, {"compound": "CC1(C)CC(=O)c2cc(C(N)=O)c(=O)oc2C1", "values": [{"measurement": "inhibition", "setting": "[4]", "result": "> 30", "unit": "%"}, {"measurement": "IC50", "setting": "Genome polyprotein [5]", "result": 355, "unit": "µM"}, {"measurement": "Ki", "setting": "Genome polyprotein [5]", "result": 393, "unit": "µM"}, {"measurement": "inhibition", "setting": "[6]", "result": "Dose-dependent effect"}, {"measurement": "inhibition", "setting": "[7]", "result": "Tde"}]}, {"compound": "CC1(C)CC(=O)c2cc(C(=O)O)c(=O)oc2C1", "values": [{"measurement": "Drug metabolism", "setting": "[8]", "result": "Metabolite detected"}]}, {"compound": "Cn1cc(C(=O)CSc2ccccc2)cc1C(N)=O", "values": [{"measurement": "inhibition", "setting": "[4]", "result": "Active"}, {"measurement": "inhibition", "setting": "[9]", "result": "Tde"}, {"measurement": "inhibition", "setting": "[10]", "result": "Active"}, {"measurement": "Ratio", "setting": "[11]", "result": 16.8, "unit": "M⁻¹ s⁻¹"}, {"measurement": "Ratio", "setting": "enterovirus D68 [12]", "result": 21.3, "unit": "M⁻¹ s⁻¹"}, {"measurement": "inhibition", "setting": "[13]", "result": "Active"}, {"measurement": "inhibition", "setting": "[6]", "result": "Dose-dependent effect"}, {"measurement": "inhibition", "setting": "[14]", "result": "Active"}, {"measurement": "Activity", "setting": "enterovirus D68 [15]", "result": "Active"}]}, {"compound": "CC(=O)c1c(C)[nH]c(C(N)=O)c1C", "values": [{"measurement": "inhibition", "setting": "[4]", "result": "< 20", "unit": "%"}]}, {"compound": "Cn1cc(C(=O)CSc2nnnn2C)cc1C(N)=O", "values": [{"measurement": "inhibition", "setting": "[4]", "result": "< 20", "unit": "%"}]}, {"compound": "O=C(CSc1ccccc1)c1ccccc1", "values": [{"measurement": "inhibition", "setting": "[4]", "result": "inactive"}]}, {"compound": "NC(=O)c1cc(C(=O)CBr)cn1C/C=C/c1ccccc1", "values": [{"measurement": "Ratio", "setting": "[11]", "result": 1710, "unit": "M⁻¹ s⁻¹"}, {"measurement": "Ratio", "setting": "enterovirus D68 [12]", "result": 1210, "unit": "M⁻¹ s⁻¹"}, {"measurement": "Activity", "setting": "enterovirus D68 [16]", "result": "Active"}, {"measurement": "inhibition", "setting": "[1]", "result": "Tde"}, {"measurement": "Drug metabolism", "setting": "[17]", "result": "Metabolite detected"}, {"measurement": "Activity", "setting": "enterovirus D68 [15]", "result": "Active"}]}, {"compound": "Cc1ccc2[nH]c(C)c(C(=O)CSc3ccccc3)c2c1", "values": [{"measurement": "inhibition", "setting": "[4]", "result": "inactive"}]}, {"compound": "NC(=O)n1cc(C(=O)c2cc(O)ccc2Cl)cn1", "values": [{"measurement": "solubility", "setting": "[18]", "result": "Insoluble"}]}, {"compound": "Cn1cc(C(=O)Cn2cccc(C(F)(F)F)c2=O)cc1C(N)=O", "values": [{"measurement": "inhibition", "setting": "[4]", "result": "< 20", "unit": "%"}]}, {"compound": "NC(=O)c1cc(C(=O)C(Sc2ccccc2)Sc2ccccc2)cn1C/C=C/c1ccccc1", "values": [{"measurement": "inhibition", "setting": "[1]", "result": "Tde"}, {"measurement": "Ki", "setting": "Genome polyprotein [3]", "result": 272, "unit": "µM"}]}, {"compound": "NC(=O)c1cc(C(=O)CSc2ccccc2)cn1C/C=C/c1ccccc1", "values": [{"measurement": "Ratio", "setting": "[11]", "result": 54.4, "unit": "M⁻¹ s⁻¹"}, {"measurement": "Ratio", "setting": "enterovirus D68 [12]", "result": 160, "unit": "M⁻¹ s⁻¹"}, {"measurement": "inhibition", "setting": "[1]", "result": "Tde"}, {"measurement": "Drug metabolism", "setting": "[17]", "result": "Metabolite detected"}, {"measurement": "Activity", "setting": "enterovirus D68 [15]", "result": "Active"}]}]}
